Source: ChEMBL document CHEMBL2440067, “Novel 3-nitro-1H-1,2,4-triazole-based piperazines and 2-amino-1,3-benzothiazoles as antichagasic agents” (Bioorg Med Chem, 2013)

Tests used:
[1] = tested on: Leishmania donovani; test: Antimicrobial activity against Leishmania donovani MHOM-ET-67/L82 amastigotes after 72 hrs by Alamar blue assay; format: functional, organism-based; conditions: MHOM-ET-67/L82, 72 h
In short: (§1)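 96-well plate growth-inhibition format. Targets were T. b. rhodesiense bloodstream trypomastigotes, T. cruzi Tulahuen C4 amastigotes inside L6 rat skeletal myoblasts, axenically cultured L. donovani MHOM-ET-67/L82 amastigotes, and L6 cells alone for cytotoxicity.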

[2] = tested on: Trypanosoma cruzi; test: Antimicrobial activity against Trypanosoma cruzi Tulahuen C4 amastigotes infected in rat L6 cells after 96 hrs by beta-galactosidase reporter gene assay; format: functional, organism-based; conditions: Tulahuen C4, L6, 96 h; in short: as §1
[3] = tested on: L6; test: Cytotoxicity against rat L6 cells after 72 hrs by Alamar blue assay; format: cell-based; conditions: L6, 72 h; in short: as §1
[4] = Selectivity index, ratio of IC50 for rat L6 cells to IC50 for blood stream form of Trypanosoma brucei rhodesiense STIB 900; format: toxicity, cell-based; conditions: read-out: Ratio IC50
In short: (§2)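 SI is the L6 myoblast IC50 divided by the IC50 against the parasite named. IC50s come from 96-well dose-response curves, each the mean of two independent assays.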

[5] = tested on: Trypanosoma brucei rhodesiense; test: Antimicrobial activity against blood stream form of Trypanosoma brucei rhodesiense STIB 900 after 72 hrs by Alamar blue assay; format: functional, organism-based; conditions: STIB 900, 72 h; in short: as §1
[6] = Selectivity index, ratio of IC50 for rat L6 cells to IC50 for Leishmania donovani MHOM-ET-67/L82 amastigotes; format: toxicity, cell-based; conditions: read-out: Ratio IC50; in short: as §2
[7] = tested on: Trypanosoma cruzi; test: Ratio of banznidazole IC50 to compound IC50 for Trypanosoma cruzi Tulahuen C4 amastigotes; format: functional
[8] = Selectivity index, ratio of IC50 for rat L6 cells to IC50 for Trypanosoma cruzi Tulahuen C4 amastigotes; format: toxicity, cell-based; conditions: read-out: Ratio IC50; in short: as §2
[9] = Prodrug conversion assessed as Trypanosoma brucei brucei recombinant his-tagged nitroreductase-mediated NADH oxidization by spectrophotometric analysis; format: ADME; conditions: isolated protein

| SMILES | IC50 [1] [µM] | IC50 [2] [µM] | IC50 [3] [µM] | selectivity ratio [4] | IC50 [5] [µM] | selectivity ratio [6] | Ratio IC50 [7] | selectivity ratio [8] | Drug metabolism [9] [nmol/min/mg] |
| --- | --- | --- | --- | --- | --- | --- | --- | --- | --- |
| O=[N+]([O-])c1ncn(CCCN2CCN(c3ccncc3)CC2)n1 | > 315 | 8.8 | 154 | 115 | 1.34 | < 1 | 0.2 | 17.5 |  |
| Cl.O=C(C1CC1)N1CCN(CCCn2cnc([N+](=O)[O-])n2)CC1 | > 290 | 4.7 | 203 | 13 | 15.6 | < 1 | 0.3 | 43.1 |  |
| O=[N+]([O-])c1ncn(CCCNc2nc3ccc(Cl)cc3s2)n1 | 4.49 | 0.059 | 102 | 500 | 0.204 | 22.7 | 26.6 | 1720 |  |
| O=[N+]([O-])c1ncn(CCCNc2nc3ccccc3s2)n1 | 20 | 0.566 | 162 | 170 | 0.954 | 8.1 | 3.6 | 287 |  |
| O=[N+]([O-])c1ncn(CCCCNc2nc3ccc(Cl)cc3s2)n1 | 4.1 | 0.142 | 44.5 | 126 | 0.355 | 10.9 | 14.4 | 314 |  |
| O=[N+]([O-])c1nccn1CCCNc1nc2ccc(Cl)cc2s1 | 4.27 | 3.23 | 49.5 | 6.5 | 7.61 | 11.6 | 0.6 | 15.3 |  |
| O=[N+]([O-])c1nccn1CCCNc1nc2ccccc2s1 | 11.4 | 4.88 | 176 | 3.4 | 52.5 | 15.4 | 0.4 | 36.1 |  |
| O=[N+]([O-])c1nccn1CCCCNc1nc2ccc(Cl)cc2s1 | 7.3 | 1.75 | 43 | 11.1 | 3.87 | 5.5 | 1.2 | 24.6 |  |
| Cl.Cl.O=[N+]([O-])c1ncn(CCCN2CCN(Cc3ccc(C(F)(F)F)cc3)CC2)n1 |  |  |  |  |  |  | 4.6 |  | 420 |
| Cl.Cl.O=[N+]([O-])c1ncn(CCCCN2CCN(Cc3ccc(C(F)(F)F)cc3)CC2)n1 |  |  |  |  |  |  | 3.8 |  | 364 |
| Cl.Cl.O=[N+]([O-])c1ncn(CCCN2CCN(c3ccc(C(F)(F)F)cc3)CC2)n1 |  |  |  |  |  |  | 39.2 |  | 788 |
| Cl.Cl.Cl.Cl.O=[N+]([O-])c1ncn(CCCN2CCN(Cc3ccc(Cl)c(Cl)c3)CC2)n1 | 23.9 | 0.286 | 33.5 | 42.9 | 0.78 | 1.4 | 7.1 | 117 |  |
| Cc1ccc(N2CCN(CCCn3cnc([N+](=O)[O-])n3)CC2)cc1.Cl.Cl | 173 | 0.419 | 121 | 5.1 | 23.9 | < 1 | 3.7 | 289 |  |
| Cl.Cl.N#Cc1ccccc1N1CCN(CCCn2cnc([N+](=O)[O-])n2)CC1 | 180 | 0.828 | 113 | 10.8 | 10.5 | < 1 | 2.5 | 137 |  |
| COc1ccc(N2CCN(CCCn3cnc([N+](=O)[O-])n3)CC2)cc1.Cl.Cl | > 239 | 0.556 | 125 | 3.5 | 35.6 | < 1 | 2.8 | 224 |  |
| COc1ccc(N2CCN(CCCn3ccnc3[N+](=O)[O-])CC2)cc1.Cl.Cl | 186 | 34.4 | 137 | 2.2 | 62.4 | < 1 | 0.1 | 4 |  |
| Cl.Cl.Cl.Cl.O=[N+]([O-])c1nccn1CCCN1CCN(Cc2ccc(Cl)c(Cl)c2)CC1 | 150 | 9.4 | 79.2 | 7.4 | 10.7 | < 1 | 0.2 | 8.4 |  |
| Cl.Cl.O=[N+]([O-])c1ncn(CCCN2CCN(c3ncccn3)CC2)n1 | > 100 | 1.68 | > 100 | 5.2 | 49.6 | 1 | 0.9 | 152 |  |
| Cl.Cl.O=[N+]([O-])c1ncn(CCCN2CCN(c3ccccn3)CC2)n1 | > 315 | 0.848 | 153 | 4.3 | 35.6 | < 1 | 1.9 | 180 |  |
| Cl.Cl.Cl.Cl.O=[N+]([O-])c1ncn(CCCN2CCN(c3ccc(Cl)c(Cl)c3)CC2)n1 | 11.3 | 0.048 | 41.7 | 180 | 0.231 | 3.7 | 32.7 | 868 |  |
| O=C(Cn1ccnc1[N+](=O)[O-])NCc1ccccc1 [BENZNIDAZOLE] |  |  |  |  |  |  |  |  | 218 |
| CC1CS(=O)(=O)CCN1/N=C/c1ccc([N+](=O)[O-])o1 (centres undefined) [NIFURTIMOX] |  |  |  |  |  |  |  |  | 74 |
